{
  "source": "ChEMBL document CHEMBL4613248",
  "about": "“Twelfth-Position Deuteration of Nevirapine Reduces 12-Hydroxy-Nevirapine Formation and Nevirapine-Induced Hepatocyte Death” (J Med Chem, 2020)",
  "key": {"[1]": {"assay": "Drug metabolism in C57BL/6J mouse primary hepatocytes assessed as Cytochrome P450-mediated formation of 2-OHD3NVP at 10 uM incubated for 24 hrs by uHPLC-MS analysis", "format": "ADME, cell-based", "how_it_was_run": "(§1)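 Fresh hepatocytes from male C57BL/6J mice (8–13 weeks), adhered overnight, then 10 μM substrate or vehicle (0.1% DMSO) for 24 h. Medium extracted with acetonitrile (50% final), dried, reconstituted in methanol; uHPLC-Orbitrap targeted SIM plus PRM (monooxygenated metabolites) or high-resolution ions (O-glucuronides, 459.1510/462.1700 ±5 ppm); four experimental replicates.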"}, "[2]": {"assay": "Drug metabolism in C57BL/6J mouse primary hepatocytes assessed as Cytochrome P450-mediated formation of 3-OHD3NVP at 10 uM incubated for 24 hrs by uHPLC-MS analysis", "format": "ADME, cell-based", "how_it_was_run": "as §1"}, "Cytochrome P450 [3]": {"test_system": "Cytochrome P450", "assay": "Drug metabolism in human primary hepatocytes assessed as Cytochrome P450-mediated formation of 8-OHNVP at 10 uM incubated for 24 to 48 hrs by uHPLC-MS analysis", "format": "ADME, cell-based", "how_it_was_run": "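Cryoplateable pooled human hepatocytes (10 mixed-sex donors per pool, three lots), adhered overnight, then 10 μM substrate or vehicle (0.1% DMSO) for 24 or 48 h in InVitroGRO CP medium. Medium extracted with 50% acetonitrile, dried, reconstituted in methanol; uHPLC-Orbitrap MS/MS for monooxygenated metabolites, high-resolution MS for O-glucuronide.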"}, "Cytochrome P450 3A5": {"target": "Cytochrome P450 3A5 (Homo sapiens, UniProt P20815)", "sequence (P20815 whole entry)": "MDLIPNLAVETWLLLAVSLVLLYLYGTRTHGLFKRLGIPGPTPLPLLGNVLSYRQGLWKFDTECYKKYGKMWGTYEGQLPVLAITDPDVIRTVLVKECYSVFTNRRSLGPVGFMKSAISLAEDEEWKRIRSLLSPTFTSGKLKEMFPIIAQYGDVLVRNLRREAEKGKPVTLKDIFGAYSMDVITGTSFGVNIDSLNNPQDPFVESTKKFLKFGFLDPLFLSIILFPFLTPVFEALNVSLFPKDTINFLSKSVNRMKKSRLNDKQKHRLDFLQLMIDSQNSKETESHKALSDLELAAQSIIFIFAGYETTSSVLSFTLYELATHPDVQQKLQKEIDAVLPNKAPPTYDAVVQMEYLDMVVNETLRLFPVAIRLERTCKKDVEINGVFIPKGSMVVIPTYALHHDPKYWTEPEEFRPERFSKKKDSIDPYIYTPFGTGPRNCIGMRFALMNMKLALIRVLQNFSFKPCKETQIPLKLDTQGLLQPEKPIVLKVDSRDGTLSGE", "assay": "Drug metabolism assessed as human CYP3A5-mediated formation of 12-OHNVP at 10 uM pre-incubated for 30 mins followed by addition of NADPH regenerating reagents by uHPLC-MS analysis", "format": "ADME", "conditions": "recombinant enzyme", "how_it_was_run": "(§2)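 Insect-cell microsomes with single cDNA-expressed human P450 (100 nM) in 0.1 M potassium phosphate; 10 μM substrate prewarmed 5 min at 37 °C with NADPH-regenerating system, reaction started by adding microsomes; 30 min at 37 °C, 0.1% DMSO. Stopped, dried, reconstituted in methanol; triple-quadrupole SRM (12-OH 283.1→223.0, 2-OH 283.1→160.9, 3-OH 283.1→241.9), peak height; three replicates, mean ± SD.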"}, "Cytochrome P450 2C9": {"target": "Cytochrome P450 2C9 (Homo sapiens, UniProt P11712)", "sequence (P11712 whole entry)": "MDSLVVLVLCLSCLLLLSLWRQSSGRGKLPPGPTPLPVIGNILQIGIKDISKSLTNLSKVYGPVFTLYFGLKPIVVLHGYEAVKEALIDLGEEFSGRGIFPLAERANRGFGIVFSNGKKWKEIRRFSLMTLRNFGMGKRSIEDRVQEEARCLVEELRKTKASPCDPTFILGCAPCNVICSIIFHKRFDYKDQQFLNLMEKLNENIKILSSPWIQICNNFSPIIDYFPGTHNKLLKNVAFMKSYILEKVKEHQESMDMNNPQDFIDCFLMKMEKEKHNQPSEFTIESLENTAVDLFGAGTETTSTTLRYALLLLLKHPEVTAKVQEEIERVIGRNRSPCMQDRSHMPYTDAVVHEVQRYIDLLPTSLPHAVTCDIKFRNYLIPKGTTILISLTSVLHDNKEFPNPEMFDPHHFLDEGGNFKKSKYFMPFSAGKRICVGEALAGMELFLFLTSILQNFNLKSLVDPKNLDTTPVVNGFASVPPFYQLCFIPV", "assay": "Drug metabolism assessed as human CYP2C9-mediated formation of 12-OHNVP at 10 uM pre-incubated for 30 mins followed by addition of NADPH regenerating reagents by uHPLC-MS analysis", "format": "ADME", "conditions": "recombinant enzyme", "how_it_was_run": "as §2"}, "Cytochrome P450 2C19": {"target": "Cytochrome P450 2C19 (Homo sapiens, UniProt P33261)", "sequence (P33261 whole entry)": "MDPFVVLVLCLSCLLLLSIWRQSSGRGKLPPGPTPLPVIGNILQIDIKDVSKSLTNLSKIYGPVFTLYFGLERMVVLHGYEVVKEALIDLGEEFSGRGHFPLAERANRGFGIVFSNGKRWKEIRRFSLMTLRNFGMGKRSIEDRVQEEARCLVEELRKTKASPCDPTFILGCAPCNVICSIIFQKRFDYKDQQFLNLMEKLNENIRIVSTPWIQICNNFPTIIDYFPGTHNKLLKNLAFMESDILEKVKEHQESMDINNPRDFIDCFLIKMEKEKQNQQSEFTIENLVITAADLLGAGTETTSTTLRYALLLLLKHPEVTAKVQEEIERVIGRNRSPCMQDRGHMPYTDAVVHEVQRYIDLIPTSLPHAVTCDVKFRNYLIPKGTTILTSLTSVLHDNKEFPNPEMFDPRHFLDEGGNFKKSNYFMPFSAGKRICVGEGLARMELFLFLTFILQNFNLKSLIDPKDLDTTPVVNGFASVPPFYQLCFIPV", "assay": "Drug metabolism assessed as human CYP2C19-mediated formation of 12-OHNVP at 10 uM pre-incubated for 30 mins followed by addition of NADPH regenerating reagents by uHPLC-MS analysis", "format": "ADME", "conditions": "recombinant enzyme", "how_it_was_run": "as §2"}, "Cytochrome P450 [4]": {"test_system": "Cytochrome P450", "assay": "Drug metabolism in human liver microsomes assessed as Cytochrome P450-mediated formation of 12-OHNVP by measuring Kcat/Km ratio in presence of NADPH regenerating reagents by uHPLC-MS/MS analysis", "how_it_was_run": "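Pooled human liver microsomes (2.5 mg/mL) in potassium phosphate; substrate (1–400 μM) prewarmed 5 min at 37 °C with NADPH-regenerating system, started with microsomes, 30 min at 37 °C. 12-OH product quantified by uHPLC-MS/MS Orbitrap against 12-OHNVP standard curve made in microsomes without NADPH. Kcat/Km taken as slope of linear rate vs substrate fit at nonsaturating 0–50 μM.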"}, "Cytochrome P450 [5]": {"test_system": "Cytochrome P450", "assay": "Drug metabolism in human liver microsomes assessed as Cytochrome P450-mediated formation of 3-OHNVP formation at 5 to 400 uM in presence of NADPH regenerating reagents by uHPLC-MS/MS analysis", "format": "ADME", "how_it_was_run": "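Pooled human liver microsomes (2.5 mg/mL) with NADPH-regenerating system, substrate 5–400 μM, 30 min at 37 °C, 0.1% DMSO (0.2% at 400 μM); 2- and 3-OH metabolites by uHPLC-MS/MS Orbitrap; three replicates, mean ± SD.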"}, "Hepatocyte [6]": {"test_system": "Hepatocyte", "assay": "Induction of change in Slc9a3r1 protein expression in C57BL/6J mouse primary hepatocytes at 400 uM incubated for 8 hrs by relative-quantitation label-free proteomics analysis relative to NVP", "format": "cell-based", "how_it_was_run": "(§3)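 Fresh primary hepatocytes from male C57BL/6J mice aged 8–13 weeks, adhered overnight, then given fresh medium containing compound (400 μM), NVP (400 μM) or vehicle (0.2% DMSO) for 8 h. Lysate reduced (DTT) and alkylated (iodoacetamide), acetone-precipitated and digested with trypsin. Label-free Top10 nanoLC-MS with precursor ion area quantitation; unpaired t test P values, Cohen's d effect size.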"}, "Hepatocyte [7]": {"test_system": "Hepatocyte", "assay": "Induction of change in Sirt5 protein expression in C57BL/6J mouse primary hepatocytes at 400 uM incubated for 8 hrs by relative-quantitation label-free proteomics analysis relative to NVP", "format": "cell-based", "how_it_was_run": "as §3"}, "Hepatocyte [8]": {"test_system": "Hepatocyte", "assay": "Induction of change in Gapdh protein expression in C57BL/6J mouse primary hepatocytes at 400 uM incubated for 8 hrs by relative-quantitation label-free proteomics analysis relative to NVP", "format": "cell-based", "how_it_was_run": "as §3"}, "Hepatocyte [9]": {"test_system": "Hepatocyte", "assay": "Induction of change in Actb protein expression in C57BL/6J mouse primary hepatocytes at 400 uM incubated for 8 hrs by relative-quantitation label-free proteomics analysis relative to NVP", "format": "cell-based", "how_it_was_run": "as §3"}, "Hepatocyte [10]": {"test_system": "Hepatocyte", "assay": "Induction of change in Rps27l protein expression in C57BL/6J mouse primary hepatocytes at 400 uM incubated for 8 hrs by relative-quantitation label-free proteomics analysis relative to NVP", "format": "cell-based", "how_it_was_run": "as §3"}, "Hepatocyte [11]": {"test_system": "Hepatocyte", "assay": "Induction of change in MRPL23 protein expression in human primary hepatocytes at 10 uM incubated for 48 hrs by relative-quantitation label-free proteomics analysis relative to NVP", "format": "cell-based", "how_it_was_run": "as §3, with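 “Cryoplateable pooled human” for “Fresh primary”, “(10 mixed-sex donors per pool; three pools),” for “from male C57BL/6J mice aged 8–13 weeks,”, “(10” for “(400”, “(0.1%” for “(0.2%”, “48” for “8”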"}, "Hepatocyte [12]": {"test_system": "Hepatocyte", "assay": "Induction of change in CARS2 protein expression in human primary hepatocytes at 10 uM incubated for 48 hrs by relative-quantitation label-free proteomics analysis relative to NVP", "format": "cell-based", "how_it_was_run": "as §3, with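 “Cryoplateable pooled human” for “Fresh primary”, “(10 mixed-sex donors per pool; three pools),” for “from male C57BL/6J mice aged 8–13 weeks,”, “(10” for “(400”, “(0.1%” for “(0.2%”, “48” for “8”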"}, "Hepatocyte [13]": {"test_system": "Hepatocyte", "assay": "Induction of change in RBM39 protein expression in human primary hepatocytes at 10 uM incubated for 48 hrs by relative-quantitation label-free proteomics analysis relative to NVP", "format": "cell-based", "how_it_was_run": "as §3, with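 “Cryoplateable pooled human” for “Fresh primary”, “(10 mixed-sex donors per pool; three pools),” for “from male C57BL/6J mice aged 8–13 weeks,”, “(10” for “(400”, “(0.1%” for “(0.2%”, “48” for “8”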"}, "Hepatocyte [14]": {"test_system": "Hepatocyte", "assay": "Induction of change in SHMT2 protein expression in human primary hepatocytes at 10 uM incubated for 48 hrs by relative-quantitation label-free proteomics analysis relative to NVP", "format": "cell-based", "how_it_was_run": "as §3, with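 “Cryoplateable pooled human” for “Fresh primary”, “(10 mixed-sex donors per pool; three pools),” for “from male C57BL/6J mice aged 8–13 weeks,”, “(10” for “(400”, “(0.1%” for “(0.2%”, “48” for “8”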"}, "Hepatocyte [15]": {"test_system": "Hepatocyte", "assay": "Induction of change in CYB5A protein expression in human primary hepatocytes at 10 uM incubated for 48 hrs by relative-quantitation label-free proteomics analysis relative to NVP", "format": "cell-based", "how_it_was_run": "as §3, with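 “Cryoplateable pooled human” for “Fresh primary”, “(10 mixed-sex donors per pool; three pools),” for “from male C57BL/6J mice aged 8–13 weeks,”, “(10” for “(400”, “(0.1%” for “(0.2%”, “48” for “8”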"}, "Hepatocyte [16]": {"test_system": "Hepatocyte", "assay": "Induction of change in MTX2 protein expression in human primary hepatocytes at 10 uM incubated for 48 hrs by relative-quantitation label-free proteomics analysis relative to NVP", "format": "cell-based", "how_it_was_run": "as §3, with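 “Cryoplateable pooled human” for “Fresh primary”, “(10 mixed-sex donors per pool; three pools),” for “from male C57BL/6J mice aged 8–13 weeks,”, “(10” for “(400”, “(0.1%” for “(0.2%”, “48” for “8”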"}, "Hepatocyte [17]": {"test_system": "Hepatocyte", "assay": "Induction of change in NOL6 protein expression in human primary hepatocytes at 10 uM incubated for 48 hrs by relative-quantitation label-free proteomics analysis relative to NVP", "format": "cell-based", "how_it_was_run": "as §3, with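 “Cryoplateable pooled human” for “Fresh primary”, “(10 mixed-sex donors per pool; three pools),” for “from male C57BL/6J mice aged 8–13 weeks,”, “(10” for “(400”, “(0.1%” for “(0.2%”, “48” for “8”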"}, "Hepatocyte [18]": {"test_system": "Hepatocyte", "assay": "Induction of change in CCAR2 protein expression in human primary hepatocytes at 10 uM incubated for 48 hrs by relative-quantitation label-free proteomics analysis relative to NVP", "format": "cell-based", "how_it_was_run": "as §3, with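 “Cryoplateable pooled human” for “Fresh primary”, “(10 mixed-sex donors per pool; three pools),” for “from male C57BL/6J mice aged 8–13 weeks,”, “(10” for “(400”, “(0.1%” for “(0.2%”, “48” for “8”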"}},
  "data": [
    {"smiles": "[2H]C([2H])([2H])c1ccnc2c1NC(=O)c1cccnc1N2C1CC1", "values": [
      {"measurement": "Drug metabolism", "setting": "[1]", "result": "Metabolite_Detected"},
      {"measurement": "Drug metabolism", "setting": "[2]", "result": "Metabolite_Detected"},
      {"measurement": "Drug metabolism", "setting": "Cytochrome P450 [3]", "result": "Metabolite_Notdetected"},
      {"measurement": "Drug metabolism", "setting": "Cytochrome P450 3A5", "result": "Metabolite_Notdetected"},
      {"measurement": "Drug metabolism", "setting": "Cytochrome P450 2C9", "result": "Metabolite_Detected"},
      {"measurement": "Drug metabolism", "setting": "Cytochrome P450 2C19", "result": "Metabolite_Detected"},
      {"measurement": "Kcat/Km", "setting": "Cytochrome P450 [4]", "result": 0.153, "unit": "M⁻¹ s⁻¹"},
      {"measurement": "Drug metabolism", "setting": "Cytochrome P450 [5]", "result": "Metabolite_Detected"},
      {"measurement": "fold change (FC)", "setting": "Hepatocyte [6]", "result": 2.5},
      {"measurement": "fold change (FC)", "setting": "Hepatocyte [7]", "result": 1.56},
      {"measurement": "fold change (FC)", "setting": "Hepatocyte [8]", "result": 1.4},
      {"measurement": "fold change (FC)", "setting": "Hepatocyte [9]", "result": 1.05},
      {"measurement": "fold change (FC)", "setting": "Hepatocyte [10]", "result": -5.67},
      {"measurement": "fold change (FC)", "setting": "Hepatocyte [11]", "result": 8.32},
      {"measurement": "fold change (FC)", "setting": "Hepatocyte [12]", "result": 1.85},
      {"measurement": "fold change (FC)", "setting": "Hepatocyte [13]", "result": 1.7},
      {"measurement": "fold change (FC)", "setting": "Hepatocyte [14]", "result": -1.28},
      {"measurement": "fold change (FC)", "setting": "Hepatocyte [15]", "result": -1.5},
      {"measurement": "fold change (FC)", "setting": "Hepatocyte [16]", "result": -1.67},
      {"measurement": "fold change (FC)", "setting": "Hepatocyte [17]", "result": -1.85},
      {"measurement": "fold change (FC)", "setting": "Hepatocyte [18]", "result": -2.05}
    ]}
  ]
}
